Measured values published in ChEMBL document CHEMBL1123723, “S-[(N,N'-diarylamidino)methyl] diethyldithiocarbamates and related amides as potential radioprotectants” (J Med Chem, 1987).

Columns and labels:
[1] = Antiradiation evaluation test was carried out in mice and lethal dose for antiradiation effect at 800 rads was evaluated by the x-ray.; type: ADME, organism-based; details: mouse, in vivo
Mus musculus [2] = test: Antiradiation evaluation test was carried out in mice and percent of survival of animals after 30-day was determined at lowest dose of 125 mg/kg required for the highest survival rate.; type: functional; details: 720 h
Mus musculus [3] = species on record: Mus musculus; test: Antiradiation evaluation test was carried out in mice and mean survival time(MST) for mice that died over a 30 day period was determined.; type: functional
In short: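 Mice (strain "H", both sexes, 23-25 g, 20 per group) were given the drug as a methylcellulose/Tween-80 suspension and exposed to 800-rad X-rays at 96 rads/min alongside untreated controls. The value is the mean survival time of the mice that died within the 30-day observation period.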

Mus musculus [4] = test: Antiradiation evaluation test was carried out in mice and percent of survival of animals after 30-day was determined at lowest dose of 340 mg/kg required for the highest survival rate.; type: functional; details: 720 h
Mus musculus [5] = test: Antiradiation evaluation test was carried out in mice and percent of survival of animals after 30-day was determined at lowest dose of 150 mg/kg required for the highest survival rate.; type: functional; details: 720 h
Mus musculus [6] = test: Antiradiation evaluation test was carried out in mice and percent of survival of animals after 30-day was determined at lowest dose of 210 mg/kg required for the highest survival rate.; type: functional; details: 720 h
Mus musculus [7] = test: Antiradiation evaluation test was carried out in mice and percent of survival of animals after 30-day was determined at lowest dose of 280 mg/kg required for the highest survival rate.; type: functional; details: 720 h
Mus musculus [8] = test: Antiradiation evaluation test was carried out in mice and percent of survival of animals after 30-day was determined at lowest dose of 360 mg/kg required for the highest survival rate.; type: functional; details: 720 h
Mus musculus [9] = test: Antiradiation evaluation test was carried out in mice and percent of survival of animals after 30-day was determined at lowest dose of 250 mg/kg required for the highest survival rate.; type: functional; details: 720 h

CCN(CC)C(=S)SC/C(=N\c1ccccc1)Nc1ccc(C)cc1
LD50 [1]: 720 mg/kg
survival at 125 mg/kg (Mus musculus [2]): 10%
MST (Mus musculus [3]): 9.6 days

CCN(CC)C(=S)SC/C(=N\c1ccc(OC)cc1)Nc1ccc(OC)cc1
LD50 [1]: 1370 mg/kg
survival at 340 mg/kg (Mus musculus [4]): 60%
MST (Mus musculus [3]): 14.3 days

CCN(CC)C(=S)SC/C(=N\c1ccccc1)Nc1ccc(OC)cc1
LD50 [1]: 780 mg/kg
survival at 150 mg/kg (Mus musculus [5]): 10%
MST (Mus musculus [3]): 10.8 days

CCN(CC)C(=S)SC/C(=N\c1ccccc1)Nc1ccccc1
LD50 [1]: 840 mg/kg
survival at 150 mg/kg (Mus musculus [5]): 5%
MST (Mus musculus [3]): 8.1 days

CCOc1ccc(N/C(CSC(=S)N(CC)CC)=N/c2ccccc2)cc1
LD50 [1]: 800 mg/kg
survival at 150 mg/kg (Mus musculus [5]): 35%
MST (Mus musculus [3]): 9.1 days

CCN(CC)C(=S)SC/C(=N\c1ccc(C)cc1)Nc1ccc(C)cc1
LD50 [1]: 970 mg/kg
survival at 210 mg/kg (Mus musculus [6]): 0%
MST (Mus musculus [3]): 6.1 days

CCOc1ccc(N/C(CSC(=S)N(CC)CC)=N/c2ccc(OC)cc2)cc1
LD50 [1]: 1270 mg/kg
survival at 280 mg/kg (Mus musculus [7]): 60%
MST (Mus musculus [3]): 13.5 days

CCOc1ccc(/N=C(\CSC(=S)N(CC)CC)Nc2ccc(OCC)cc2)cc1
LD50 [1]: 1240 mg/kg
survival at 360 mg/kg (Mus musculus [8]): 70%
MST (Mus musculus [3]): 13.5 days

CCOc1ccc(N/C(CSC(=S)N(CC)CC)=N/c2ccc(C)cc2)cc1
LD50 [1]: 850 mg/kg
survival at 210 mg/kg (Mus musculus [6]): 25%
MST (Mus musculus [3]): 10.5 days

CCN(CC)C(=S)SC/C(=N\c1ccc(C)cc1)Nc1ccc(OC)cc1
LD50 [1]: 970 mg/kg
survival at 250 mg/kg (Mus musculus [9]): 40%
MST (Mus musculus [3]): 9.8 days
